Values after ≈ are worked out from the molar mass of the structure shown.
How the values were obtained:
[1] = test system: Nakaseomyces glabratus; experiment: Antifungal activity against Candida glabrata after 24 to 72 hrs by broth microdilution method; type: functional
How it was run: (§1)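 Broth microdilution MIC per CLSI M27-A3 (yeasts) or M38-A2 (molds). RPMI 1640 with L-glutamine, without bicarbonate, buffered to pH 7.0 with 0.165 M MOPS. Final test range for the compounds was 0.175–87.5 μM. Incubation at 35°C with visual reading at 24–72 h. MIC was the lowest concentration giving 100% inhibition versus the growth control (azoles 50% or 100%, by organism). Each isolate was run in duplicate in two independent experiments.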

[2] = test system: Meyerozyma guilliermondii; experiment: Antifungal activity against Candida guilliermondii after 24 to 72 hrs by broth microdilution method; type: functional; how it was run: as §1
[3] = test system: Candida parapsilosis; experiment: Antifungal activity against Candida parapsilosis after 24 to 72 hrs by broth microdilution method; type: functional; conditions: Lodderomyces parapsilosis; how it was run: as §1
[4] = test system: Cryptococcus neoformans; experiment: Antifungal activity against Cryptococcus neoformans after 24 to 72 hrs by broth microdilution method; type: functional; how it was run: as §1
[5] = test system: Candida albicans; experiment: Antifungal activity against Candida albicans after 24 to 72 hrs by broth microdilution method; type: functional
How it was run: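 CLSI M27-A3 broth microdilution for yeasts in RPMI 1640 with L-glutamine and no bicarbonate, buffered with 0.165 M MOPS to pH 7.0. Compounds were dissolved in water and tested at 0.175–87.5 μM final, 35°C. MIC was read visually at 24–72 h as 100% inhibition versus growth control. For MFC, 30 μl from clear wells went onto SDA at 35°C for 48–72 h, reading the lowest concentration without colonies. Duplicates, two independent runs.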

[6] = test system: Clavispora lusitaniae; experiment: Antifungal activity against Candida lusitaniae after 24 to 72 hrs by broth microdilution method; type: functional; how it was run: as §1
[7] = test system: Pichia kudriavzevii; experiment: Antifungal activity against Candida krusei after 24 to 72 hrs by broth microdilution method; type: functional; how it was run: as §1
[8] = test system: Cryptococcus gattii species complex; experiment: Antifungal activity against Cryptococcus gattii after 24 to 72 hrs by broth microdilution method; type: functional, Cryptococcus bacillisporus; how it was run: as §1
[9] = test system: Candida tropicalis; experiment: Antifungal activity against Candida tropicalis after 24 to 72 hrs by broth microdilution method; type: functional; how it was run: as §1
[10] = test system: Candida dubliniensis; experiment: Antifungal activity against Candida dubliniensis after 24 to 72 hrs by broth microdilution method; type: functional; how it was run: as §1

Row | SMILES | MIC [1] [µg/mL] | MIC50 [1] [µg/mL] | MIC90 [1] [µg/mL] | MIC [2] [µg/mL] | MIC50 [2] [µg/mL] | MIC90 [2] [µg/mL] | MIC [3] [µg/mL] | MIC50 [3] [µg/mL] | MIC90 [3] [µg/mL] | MIC [4] [µg/mL] | MIC50 [4] [µg/mL] | MIC90 [4] [µg/mL] | MIC [5] [µg/mL] | MIC50 [5] [µg/mL] | MIC90 [5] [µg/mL] | MIC [6] [µg/mL] | MIC50 [6] [µg/mL] | MIC90 [6] [µg/mL] | MIC [7] [µg/mL] | MIC50 [7] [µg/mL] | further results
1 | OC(Cn1cncn1)(Cn1cncn1)c1ccc(F)cc1F [FLUCONAZOLE] | 32 (≈ 104 µM) | 16 (≈ 52.2 µM) | 256 (≈ 836 µM) | 7.46 (≈ 24.4 µM) | 4 (≈ 13.1 µM) | 16 (≈ 52.2 µM) | 2.14 (≈ 6.99 µM) | 2 (≈ 6.53 µM) | 4 (≈ 13.1 µM) | 4.59 (≈ 15 µM) | 4 (≈ 13.1 µM) | 16 (≈ 52.2 µM) | 1.15 (≈ 3.75 µM) | 0.5 (≈ 1.63 µM) | 16 (≈ 52.2 µM) | 2.64 (≈ 8.62 µM) | 2 (≈ 6.53 µM) | 4 (≈ 13.1 µM) | 84.5 (≈ 276 µM) | 64 (≈ 209 µM) | MIC90 [7]: 128 µg/mL (≈ 418 µM); MIC [8]: 4 µg/mL (≈ 13.1 µM); MIC50 [8]: 4 µg/mL (≈ 13.1 µM); MIC90 [8]: 8 µg/mL (≈ 26.1 µM); MIC [9]: 1.41 µg/mL (≈ 4.6 µM); MIC50 [9]: 1 µg/mL (≈ 3.27 µM); MIC90 [9]: 4 µg/mL (≈ 13.1 µM); MIC [10]: 0.43 µg/mL (≈ 1.4 µM); MIC50 [10]: 0.25 µg/mL (≈ 0.816 µM); MIC90 [10]: 0.5 µg/mL (≈ 1.63 µM)
2 | C[C@@H](c1ncncc1F)[C@](O)(Cn1cncn1)c1ccc(F)cc1F [VORICONAZOLE] | 0.41 (≈ 1.17 µM) | 0.25 (≈ 0.716 µM) | 4 (≈ 11.5 µM) | 0.124 (≈ 0.355 µM) | 0.125 (≈ 0.358 µM) | 0.25 (≈ 0.716 µM) | 0.043 (≈ 0.123 µM) | 0.06 (≈ 0.172 µM) | 0.06 (≈ 0.172 µM) | 0.04 (≈ 0.115 µM) | 0.03 (≈ 0.0859 µM) | 0.125 (≈ 0.358 µM) | 0.04 (≈ 0.115 µM) | 0.01 (≈ 0.0286 µM) | 0.17 (≈ 0.487 µM) | 0.02 (≈ 0.0573 µM) | 0.03 (≈ 0.0859 µM) | 0.16 (≈ 0.458 µM) | 0.41 (≈ 1.17 µM) | 0.25 (≈ 0.716 µM) | MIC90 [7]: 1 µg/mL (≈ 2.86 µM); MIC [8]: 0.05 µg/mL (≈ 0.143 µM); MIC50 [8]: 0.06 µg/mL (≈ 0.172 µM); MIC90 [8]: 0.06 µg/mL (≈ 0.172 µM); MIC [9]: 0.07 µg/mL (≈ 0.2 µM); MIC50 [9]: 0.125 µg/mL (≈ 0.358 µM); MIC90 [9]: 0.25 µg/mL (≈ 0.716 µM); MIC [10]: 0.011 µg/mL (≈ 0.0315 µM); MIC50 [10]: 0.008 µg/mL (≈ 0.0229 µM); MIC90 [10]: 0.016 µg/mL (≈ 0.0458 µM)
3 | CCC(C)n1ncn(-c2ccc(N3CCN(c4ccc(OCC5COC(Cn6cncn6)(c6ccc(Cl)cc6Cl)O5)cc4)CC3)cc2)c1=O (stereo not given) [ITRACONAZOLE] | 1.15 (≈ 1.63 µM) | 0.5 (≈ 0.709 µM) | 16 (≈ 22.7 µM) | 0.5 (≈ 0.709 µM) | 0.5 (≈ 0.709 µM) | 1 (≈ 1.42 µM) | 0.07 (≈ 0.0992 µM) | 0.06 (≈ 0.085 µM) | 0.125 (≈ 0.177 µM) | 0.06 (≈ 0.085 µM) | 0.06 (≈ 0.085 µM) | 0.125 (≈ 0.177 µM) | 0.07 (≈ 0.0992 µM) | 0.04 (≈ 0.0567 µM) | 0.09 (≈ 0.128 µM) | 0.09 (≈ 0.128 µM) | 0.06 (≈ 0.085 µM) | 0.25 (≈ 0.354 µM) | 0.33 (≈ 0.468 µM) | 0.25 (≈ 0.354 µM) | MIC90 [7]: 0.5 µg/mL (≈ 0.709 µM); MIC [8]: 0.07 µg/mL (≈ 0.0992 µM); MIC50 [8]: 0.06 µg/mL (≈ 0.085 µM); MIC90 [8]: 0.125 µg/mL (≈ 0.177 µM); MIC [9]: 0.11 µg/mL (≈ 0.156 µM); MIC50 [9]: 0.125 µg/mL (≈ 0.177 µM); MIC90 [9]: 0.25 µg/mL (≈ 0.354 µM); MIC [10]: 0.028 µg/mL (≈ 0.0397 µM); MIC50 [10]: 0.03 µg/mL (≈ 0.0425 µM); MIC90 [10]: 0.06 µg/mL (≈ 0.085 µM)
4 | CC[C@H](C)C[C@H](C)CCCCCCCCC(=O)N[C@H]1C[C@@H](O)[C@@H](NCCN)NC(=O)[C@@H]2[C@@H](O)CCN2C(=O)[C@H]([C@H](O)CCN)NC(=O)[C@H]([C@H](O)[C@@H](O)c2ccc(O)cc2)NC(=O)[C@@H]2C[C@@H](O)CN2C(=O)[C@H]([C@@H](C)O)NC1=O [CASPOFUNGIN] | 0.19 (≈ 0.174 µM) | 0.125 (≈ 0.114 µM) | 0.25 (≈ 0.229 µM) | 1.15 (≈ 1.05 µM) | 1 (≈ 0.915 µM) | 2 (≈ 1.83 µM) | 0.66 (≈ 0.604 µM) | 0.5 (≈ 0.457 µM) | 1 (≈ 0.915 µM) | 8 (≈ 7.32 µM) | 8 (≈ 7.32 µM) | 8 (≈ 7.32 µM) | 0.12 (≈ 0.11 µM) | 0.14 (≈ 0.128 µM) | 0.27 (≈ 0.247 µM) | 0.54 (≈ 0.494 µM) | 0.5 (≈ 0.457 µM) | 1 (≈ 0.915 µM) | 0.31 (≈ 0.284 µM) | 0.25 (≈ 0.229 µM) | MIC90 [7]: 0.5 µg/mL (≈ 0.457 µM); MIC [8]: 8 µg/mL (≈ 7.32 µM); MIC50 [8]: 8 µg/mL (≈ 7.32 µM); MIC90 [8]: 8 µg/mL (≈ 7.32 µM); MIC [9]: 0.14 µg/mL (≈ 0.128 µM); MIC50 [9]: 0.125 µg/mL (≈ 0.114 µM); MIC90 [9]: 0.25 µg/mL (≈ 0.229 µM); MIC [10]: 0.07 µg/mL (≈ 0.064 µM); MIC50 [10]: 0.06 µg/mL (≈ 0.0549 µM); MIC90 [10]: 0.125 µg/mL (≈ 0.114 µM)
5 | CC[C@@H]([C@H](C)O)n1ncn(-c2ccc(N3CCN(c4ccc(OC[C@@H]5CO[C@@](Cn6cncn6)(c6ccc(F)cc6F)C5)cc4)CC3)cc2)c1=O [POSACONAZOLE] | 1.23 (≈ 1.76 µM) | 1 (≈ 1.43 µM) | 8 (≈ 11.4 µM) | 0.14 (≈ 0.2 µM) | 0.125 (≈ 0.178 µM) | 0.25 (≈ 0.357 µM) | 0.049 (≈ 0.0699 µM) | 0.06 (≈ 0.0856 µM) | 0.06 (≈ 0.0856 µM) | 0.07 (≈ 0.0999 µM) | 0.06 (≈ 0.0856 µM) | 0.125 (≈ 0.178 µM) | 0.04 (≈ 0.0571 µM) | 0.02 (≈ 0.0285 µM) | 0.18 (≈ 0.257 µM) | 0.015 (≈ 0.0214 µM) | 0.016 (≈ 0.0228 µM) | 0.03 (≈ 0.0428 µM) | 0.18 (≈ 0.257 µM) | 0.125 (≈ 0.178 µM) | MIC90 [7]: 0.25 µg/mL (≈ 0.357 µM); MIC [8]: 0.04 µg/mL (≈ 0.0571 µM); MIC50 [8]: 0.03 µg/mL (≈ 0.0428 µM); MIC90 [8]: 0.06 µg/mL (≈ 0.0856 µM); MIC [9]: 0.061 µg/mL (≈ 0.087 µM); MIC50 [9]: 0.06 µg/mL (≈ 0.0856 µM); MIC90 [9]: 0.25 µg/mL (≈ 0.357 µM); MIC [10]: 0.014 µg/mL (≈ 0.02 µM); MIC50 [10]: 0.008 µg/mL (≈ 0.0114 µM); MIC90 [10]: 0.03 µg/mL (≈ 0.0428 µM)

Reference: ChEMBL document CHEMBL1629527, “In vitro antifungal activities of bis(alkylpyridinium)alkane compounds against pathogenic yeasts and molds” (Antimicrob Agents Chemother, 2010)
